We go through one compound from ChEMBL document CHEMBL3804769, “Antibacterial Diamines Targeting Bacterial Membranes” (J Med Chem, 2016).

Structures are written as SMILES. Active and inactive are the calls of the source. The calls are words filed in the database; no cut-off is given here.

Data set [1] relates to Pseudomonas aeruginosa. Put plainly: Antibacterial activity against Pseudomonas aeruginosa PAO1 ATCC 47085 at 0.5 times MIC99 after 24 hrs by checkerboard assay in presence of norfloxacin. It is filed as functional. The gist of the method:
(§1)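 Checkerboard assay: compound serially diluted along one axis of a 96-well plate and antibiotic along the other, in LB. Each well inoculated with 2 × 10⁴ CFU and incubated 24 h at 37 °C. ΣFIC = FIC A + FIC B, where each FIC is the combination MIC99 divided by the MIC99 of that drug alone.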

Data set [2] has as its system Pseudomonas aeruginosa. Put plainly: Antibiofilm activity against Pseudomonas aeruginosa PAO1 ATCC 47085 assessed as dispersal of formed biofilm after 24 hrs by crystal violet staining-based spectrophotometry. It is filed as functional, organism-based. Put shortly: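 Biofilms first grown 24 h on peg lids without compound, then washed. Pegs transferred into serially diluted compound in 10% LB-PBS and incubated a further 24 h at 37 °C. Remaining biofilm stained with crystal violet, eluted in ethanol and read at 600 nm. 300 μM EDTA as positive control for dispersal.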

The subject of data set [3] is Staphylococcus aureus. The data set is described as follows: Antibacterial activity against methicillin-resistant Staphylococcus aureus clinical isolate 10082B SPA type 1 after 24 hrs by microbroth dilution method. It is filed as functional. Put shortly:
(§2)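 MRSA isolates from ICU surfaces, stored at −80 °C and grown in Mueller-Hinton broth. Overnight cultures diluted and added to serially diluted compound at ~10⁵ CFU/mL, broth microdilution. Plates incubated 24 h at 37 °C, growth read as absorbance at 620 nm. MIC99 taken as the lowest concentration giving complete growth inhibition.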
(Dilution methods test growth across graded concentrations, often in twofold steps.)

Data set [4] deals with Pseudomonas aeruginosa. The data set is described as follows: Bactericidal activity against Pseudomonas aeruginosa PAO1 ATCC 47085 in stationary-phase assessed as reduction in bacterial burden at 4 times MIC99 after 4 hrs by time-kill assay. It is filed as functional, organism-based. The gist of the method:
(§3)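 Overnight cultures washed and resuspended in PBS, then diluted 100-fold into LB (exponential-phase model) or into 1% PBS (stationary-phase model). Test agent added at 4× MIC99. Incubated at 37 °C with shaking at 200 rpm. CFU counted on LB agar at 0, 2, 4 and 6 h.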

Data set [5] relates to Staphylococcus aureus. The data set is described as follows: Bactericidal activity against Staphylococcus aureus RN4220 ATCC 35556 in exponential-phase assessed as reduction in bacterial burden at 4 times MIC99 after 2 to 6 hrs by time-kill assay. It is filed as functional, organism-based. The gist of the method:
as §3

Data set [6] has as its system Staphylococcus aureus. The data set is described as follows: Bactericidal activity against Staphylococcus aureus RN4220 ATCC 35556 in stationary-phase assessed as reduction in bacterial burden at 4 times MIC99 after 2 to 6 hrs by time-kill assay. It is filed as functional, organism-based. Put shortly:
as §3

Data set [7] deals with Staphylococcus aureus. Put plainly: Antibacterial activity against methicillin-resistant Staphylococcus aureus clinical isolate at MIC99 after 12 hrs by microbroth dilution method in presence of 10% fetal bovine serum. It is filed as functional, organism-based. The gist of the method:
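Broth microdilution MIC99 run with 10% fetal bovine serum in the medium, after 12 h preincubation of compound with the serum. Plates incubated overnight at 37 °C without shaking. MIC99 taken as the lowest concentration giving complete growth inhibition.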

The test system of data set [8] is Pseudomonas aeruginosa. Put plainly: Potentiation of kanamycin-induced antibacterial activity against Pseudomonas aeruginosa PAO1 ATCC 47085 assessed as kanamycin MIC at 0.5 times MIC99 after 24 hrs by checkerboard assay (reference value: 64 ug/ml). To be noted: PAO1 ATCC 47085, 24 h. It is filed as functional. Put shortly: as §1
Data set [9] relates to Staphylococcus aureus. Put plainly: Antibacterial activity against Staphylococcus aureus RN4220 ATCC 35556 incubated overnight by microbroth dilution method. It is filed as functional. Put shortly: (§4)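 Bacteria grown in LB medium. CLSI microbroth dilution in 96-well plates, overnight at 37 °C without shaking. MIC99 taken as the lowest concentration giving complete growth inhibition. Three independent determinations, reported as mean ± SD.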

In data set [10] the test system is Pseudomonas aeruginosa. Put plainly: Antibacterial activity against Pseudomonas aeruginosa PAO1 ATCC 47085 incubated overnight by microbroth dilution method. It is filed as functional. Put shortly: as §4
In data set [11] the test system is Staphylococcus aureus. Put plainly: Potentiation of kanamycin-induced antibacterial activity against Staphylococcus aureus RN4220 ATCC 35556 assessed as reduction in kanamycin MIC99 at 0.5 times MIC99 after 24 hrs by checkerboard assay relative to control. It is filed as functional. The gist of the method: as §1
Data set [12] concerns Staphylococcus aureus. Put plainly: Antibacterial activity against methicillin-resistant Staphylococcus aureus clinical isolate 20225B SPA type 15 after 24 hrs by microbroth dilution method. It is filed as functional. The gist of the method:
as §2

Data set [13] concerns Pseudomonas aeruginosa. Put plainly: Antibacterial activity against Pseudomonas aeruginosa PAO1 ATCC 47085 in exponential-phase assessed as cytoplasmic membrane depolarization at 1 to 4 times MIC99 by fluorescent probe DiSC3-5 based fluorophotometric analysis. It is filed as functional, organism-based. The gist of the method: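 Log-phase cells (OD600 ~0.7) washed and resuspended to OD600 0.05 in 5 mM HEPES pH 7.2 with 5 mM glucose and 100 mM KCl. Loaded with 0.4 μM DiSC3-5 in the dark until fluorescence fell stably by about 90%. Compound added at 4× or 1× MIC99 and fluorescence recorded continuously at 25 °C (ex 622/em 670 nm). 2,4-Dinitrophenol as positive control. Three independent experiments.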

Data set [14] in a line: Hemolytic activity in human RBC after 1 hr. It is filed as ADME, cell-based, Erythrocyte. The note with it: red blood cells. Put shortly: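 Human red blood cells, stored at 4 °C, added to serially diluted compound and incubated 1 h at 37 °C without shaking. Plates centrifuged and supernatant absorbance read at 540 nm. Triton X-100 as positive control. HC50 is the concentration lysing 50% of cells.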

The test system of data set [15] is Staphylococcus aureus. Put plainly: Antibacterial activity against Staphylococcus aureus RN4220 ATCC 35556 in early exponential-phase assessed as numerous spherical double layered mesosome like structures at 2 times MIC99 after 30 to 60 mins by transmission electron microscopy. It is filed as functional, organism-based. The gist of the method: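 Cells grown in LB to early exponential phase (OD600 ~0.4). Exposed to 2× MIC99 for 15–60 min, washed twice in phosphate buffer, fixed in 2.5% glutaraldehyde, then imaged by transmission electron microscopy.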

For data set [16], the system named is Pseudomonas aeruginosa. The data set is described as follows: Bactericidal activity against Pseudomonas aeruginosa PAO1 ATCC 47085 in exponential-phase assessed as reduction in bacterial burden at 4 times MIC99 upto 6 hrs by time-kill assay. It is filed as functional. The gist of the method: as §3
Data set [17] relates to Pseudomonas aeruginosa. Put plainly: Antibacterial activity against Pseudomonas aeruginosa PAO1 ATCC 47085 assessed as increase in outer membrane permeability at 1 to 4 times MIC99 by fluorescent probe 1-N-phenylnaphthylamine based fluorescence assay. It is filed as functional, organism-based. Put shortly:
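PAO1 cells harvested at OD600 ~0.5, washed, and resuspended in 5 mM HEPES pH 7.2 with 10 μM NPN (final) and 10 mM sodium azide (final). Held 30 min at room temperature in the dark. Compound added at 4× or 1× MIC99 and NPN fluorescence recorded continuously (ex 350/em 420 nm). Gentamicin at 4× MIC99 as positive control. Three independent experiments.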

A short description of data set [18]: Selectivity index, ratio of CC50 for HEK293T/17 cells to MIC99 for Staphylococcus aureus RN4220 ATCC 35556. It is filed as toxicity, cell-based. The note with it: human, read-out: Selectivity Index. Put shortly:
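CC50: HEK293T/17 or A549 cells seeded at 10⁴ per well in DMEM with 10% FBS at 37 °C, 5% CO2. After 24 h, wells PBS-washed and serially diluted compound applied for 48 h, with viability read by MTS and CC50 taken by nonlinear regression. MIC99 by CLSI broth microdilution, overnight at 37 °C without shaking, from three independent tests. SI = CC50/MIC99.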

With `Cl.Cl.S=C(NCCCNCCCCCNCCCNC(=S)NCC(c1ccccc1)c1ccccc1)NCC(c1ccccc1)c1ccccc1`, the “fractional inhibitory concentration index (FICI)” value in the data set with Pseudomonas aeruginosa [1] stood at 0.75. Besides, the outcome in the data set on Pseudomonas aeruginosa [2], in the data set on Pseudomonas aeruginosa [4], with Staphylococcus aureus [5], in the data set with Staphylococcus aureus [6], in the data set with Staphylococcus aureus [7] and in the data set on Pseudomonas aeruginosa [13] was Active. Also, the result in the data set on Staphylococcus aureus [15] and in the data set with Pseudomonas aeruginosa [17] was Active. Also, the MIC99 with Staphylococcus aureus [3] stood at 1 µg/mL; with Pseudomonas aeruginosa [8] it was 8 µg/mL; against Staphylococcus aureus [9], 2 µg/mL; with Pseudomonas aeruginosa [10] it was 8 µg/mL; with Staphylococcus aureus [12] it was 1 µg/mL. Also, in the data set on Staphylococcus aureus [11], the “fold change (FC)” value is on record as 8. The same compound gave a 50% haemolytic concentration (HC50) at 1 h in [14] of 64 µg/mL. Besides, the Activity with Pseudomonas aeruginosa [16] is on record as 4 deltalog10CFU/ml. Besides, the selectivity ratio in data set [18] is 16.

A word on the MIC99: it is an inhibitory concentration at the 99% level, which refers to growth in some studies and to a panel of isolates in others. A word on the HC50: it is the concentration that lyses half of the red blood cells.
